Results from ChEMBL document CHEMBL2029280, “3-fluoro- and 3,3-difluoro-3,4-dideoxy-KRN7000 analogues as new potent immunostimulator agents: total synthesis and biological evaluation in human invariant natural killer T cells and mice” (2012).
Calls of active or inactive are those of the source. The calls are words filed in the database; no cut-off is given here.

How the values were obtained:
Namalwa [1] = experiment: Activation of Namalwa cell expressing CD1D-TCR in human MAD11 cells assessed as TH1-mediated IFN-gamma secretion after 6 hrs by ELISA relative to KRN7000; type: cell-based
Summary of the method: (§1)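 APCs (hCD1d-transduced HeLa or Namalwa) plated 30000/well, loaded overnight at 37 °C with glycolipid titration in DMSO, washed twice. Vα24/Vβ11-sorted human iNKT line (15000 cells, no IL-2) added for 6 h at 37 °C. Supernatant IFN-γ measured by ELISA. No-glycolipid background subtracted. Mean of triplicates, SD shown. KRN7000 reference; untransduced APCs as negative control.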

Mus musculus [2] = experiment: Induction of CD1D-TCR-dependent NKT cell activation in C57BL/6J mouse assessed as TNF-alpha production at 100 ug/kg, ip relative to KRN7000; type: functional
Summary of the method: (§2)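 Female C57BL/6J mice, 6–8 weeks old, given 100 μg/kg glycolipid ip in 0.1 mL of 10% DMSO in 0.9% NaCl. Sera collected at several time points after injection; six mice per time point. Serum IFN-γ, IL-4 and TNF-α measured by ELISA. Time courses compared as area under the curve against KRN7000.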

Namalwa [3] = experiment: Activation of Namalwa cell expressing CD1D-TCR in human MAD11 cells assessed as TH2-mediated IL-13 secretion after 48 hrs by ELISA relative to KRN7000; type: functional, cell-based
Summary of the method: (§3)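 The hCD1d-transduced HeLa or Namalwa presenting cells were plated at 7500/well and pulsed overnight at 37 °C with increasing glycolipid concentrations in DMSO, then washed. 15000 sorted human iNKT cells were added without IL-2 for 48 h at 37 °C. IL-13 in supernatant was measured by ELISA, minus background without glycolipid. Triplicate mean ± SD, with KRN7000 as reference.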

MAD11 [4] = experiment: Activation of Hela cell expressing human CD1D-TCR in human MAD11 cells assessed as TH2-mediated IL-13 secretion after 48 hrs by ELISA relative to KRN7000; type: functional, cell-based; summary of the method: as §3
MAD11 [5] = experiment: Activation of Hela cell expressing human CD1D-TCR in human MAD11 cells assessed as TH1-mediated TNFalpha secretion after 6 hrs relative to control; type: cell-based
Summary of the method: (§4)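 Human CD1d-transduced HeLa or Namalwa cells, 30000/well, incubated overnight at 37 °C with graded glycolipid (DMSO), washed twice, then cocultured 6 h at 37 °C with 15000 Vα24+/Vβ11+ human iNKT cells in RPMI without IL-2. TNF-α in cell-free supernatant measured by WEHI 164 cytotoxicity (MTT). No-glycolipid background subtracted. Mean of triplicates; at least 3 experiments.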

Namalwa [6] = experiment: Activation of Namalwa cell expressing CD1D-TCR in human MAD11 cells assessed as TH1-mediated TNFalpha secretion after 6 hrs relative to control; type: cell-based; summary of the method: as §4
Mus musculus [7] = experiment: Induction of CD1D-TCR-dependent NKT cell activation in C57BL/6J mouse assessed as ratio of IFNgamma/IL-4 production at 100 ug/kg, ip relative to KRN7000; type: functional
Summary of the method: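 Female C57BL/6J mice, 6–8 weeks old, received 100 μg/kg ip in 0.1 mL of 10% DMSO/0.9% NaCl. Serial serum samples were taken, six mice per time point. IFN-γ and IL-4 were measured by ELISA, and the ratio of AUC IFN-γ to AUC IL-4 was computed.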

Mus musculus [8] = experiment: Induction of CD1D-TCR-dependent NKT cell activation in C57BL/6J mouse assessed as IFN-gamma production at 100 ug/kg, ip relative to KRN7000; type: functional; summary of the method: as §2
MAD11 [9] = experiment: Activation of Hela cell expressing human CD1D-TCR in human MAD11 cells assessed as TH1-mediated IFN-gamma secretion after 6 hrs by ELISA relative to KRN7000; type: cell-based; summary of the method: as §1
Mus musculus [10] = experiment: Induction of CD1D-TCR-dependent NKT cell activation in C57BL/6J mouse assessed as IL-4 production at 100 ug/kg, ip relative to KRN7000; type: functional; summary of the method: as §2
Mus musculus [11] = experiment: Induction of CD1D-TCR-dependent NKT cell activation in C57BL/6J mouse assessed as IFN-gamma production at 100 ug/kg, ip measured after 8 hrs relative to KRN7000; type: functional; summary of the method: as §2

| SMILES | Activity (Namalwa [1]) | Activity (Mus musculus [2]) [%] | Activity (Namalwa [3]) | Activity (MAD11 [4]) | Activity (MAD11 [5]) | Activity (Namalwa [6]) | Ratio (Mus musculus [7]) | Activity (Mus musculus [8]) [%] | Activity (MAD11 [9]) | Ratio (Mus musculus [10]) | Activity (Mus musculus [11]) |
| --- | --- | --- | --- | --- | --- | --- | --- | --- | --- | --- | --- |
| CCCCCCCCCCCCCCCCCCCCCCCCCC(=O)N[C@H](CCCCCCCCCCCCCCC)CO[C@H]1O[C@H](CO)[C@H](O)[C@H](O)[C@H]1O | Active | 40 | Active | Active | Active | Active | 1.86 | 70 | Active | 0.35 | – |
| CCCCCCCCCCCCCCCCCCCCCCCCCC(=O)N[C@@H](CO[C@H]1O[C@H](CO)[C@H](O)[C@H](O)[C@H]1O)C(F)(F)CCCCCCCCCCCCCCC | Active | 32 | Active | Active | Active | Active | 1.31 | – | Active | 0.35 | Active |
| CCCCCCCCCCCCCCCCCCCCCCCCCC(=O)N[C@@H](CO[C@H]1O[C@H](CO)[C@H](O)[C@H](O)[C@H]1O)[C@H](F)CCCCCCCCCCCCCC | Active | 23 | Active | Active | Active | Active | 0.78 | – | Active | 0.35 | 30% |
| CCCCCCCCCCCCCCCCCCCCCCCCCC(=O)N[C@@H](CO[C@H]1O[C@H](CO)[C@H](O)[C@H](O)[C@H]1O)[C@H](O)[C@H](O)CCCCCCCCCCCCCC | Active | – | Active | Active | Active | Active | – | – | Active | – | – |
